Reference: ChEMBL document CHEMBL1150411, “4-(Phenylaminomethylene)isoquinoline-1,3(2H,4H)-diones as potent and selective inhibitors of the cyclin-dependent kinase 4 (CDK4)” (J Med Chem, 2008)
In brackets after ≈: the same amount, converted by molar mass. Activity calls are given as the source filed them. The calls are words filed in the database; no cut-off is given here.

What was measured:
HCT-116 = experiment: Antiproliferative activity against human HCT116 cells by SRB method; type: functional, cell-based
MCF7 [1] = experiment: Antiproliferative activity against human MCF7 cells by SRB method; type: functional, cell-based
[2] = biological target: Cyclin-dependent kinase 1/cyclin B1 (Homo sapiens, UniProt P06493); experiment: Inhibition of CDK1/Cyclin B1 expressed in Sf9 cells-baculovirus system assessed as retinoblastoma susceptibility gene product phosphorylation
[3] = Aqueous solubility at pH 7.4; type: physicochemical
[4] = biological target: Cyclin-dependent kinase 4/cyclin D1 (Homo sapiens, UniProt P11802); experiment: Inhibition of CDK4/cyclin D1 expressed in Sf9 cells-baculovirus system assessed as retinoblastoma susceptibility gene product phosphorylation
[5] = biological target: Cyclin-dependent kinase 2 (Homo sapiens, UniProt P24941); experiment: Inhibition of CDK2/cyclin E expressed in Sf9 cells-baculovirus system assessed as retinoblastoma susceptibility gene product phosphorylation
[6] = biological target: T1, Retinoblastoma-associated protein (Homo sapiens) (UniProt P06400); experiment: Inhibition of retinoblastoma susceptibility gene product phosphorylation in human MCF7 cells after 24 hrs; type: cell-based
T1 sequence (whole entry): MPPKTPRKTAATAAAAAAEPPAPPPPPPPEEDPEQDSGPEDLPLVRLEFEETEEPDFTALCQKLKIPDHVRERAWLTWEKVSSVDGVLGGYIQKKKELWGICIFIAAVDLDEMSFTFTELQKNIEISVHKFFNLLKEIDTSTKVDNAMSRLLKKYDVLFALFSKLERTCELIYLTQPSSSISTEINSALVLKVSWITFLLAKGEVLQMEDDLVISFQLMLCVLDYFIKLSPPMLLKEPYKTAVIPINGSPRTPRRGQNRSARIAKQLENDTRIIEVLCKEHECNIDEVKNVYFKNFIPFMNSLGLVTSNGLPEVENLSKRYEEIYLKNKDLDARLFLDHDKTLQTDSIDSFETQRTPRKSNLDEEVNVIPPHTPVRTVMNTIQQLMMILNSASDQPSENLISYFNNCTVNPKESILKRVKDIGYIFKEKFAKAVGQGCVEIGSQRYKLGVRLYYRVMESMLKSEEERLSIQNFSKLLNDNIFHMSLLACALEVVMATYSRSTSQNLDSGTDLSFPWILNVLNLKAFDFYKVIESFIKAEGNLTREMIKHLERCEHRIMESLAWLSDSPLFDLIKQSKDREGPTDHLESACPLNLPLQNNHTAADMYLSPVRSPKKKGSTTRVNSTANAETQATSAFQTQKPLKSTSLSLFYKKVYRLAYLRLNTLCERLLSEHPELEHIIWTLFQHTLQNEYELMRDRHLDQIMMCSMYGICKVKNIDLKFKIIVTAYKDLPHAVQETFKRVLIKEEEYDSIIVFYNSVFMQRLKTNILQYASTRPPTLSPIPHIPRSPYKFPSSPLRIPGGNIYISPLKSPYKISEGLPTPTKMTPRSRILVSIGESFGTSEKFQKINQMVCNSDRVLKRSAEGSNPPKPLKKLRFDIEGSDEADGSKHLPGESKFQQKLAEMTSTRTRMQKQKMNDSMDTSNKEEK
Method in brief: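 MCF-7 cells exposed to compound for 24 h at 37 °C. Extracts separated by SDS-PAGE and immunoblotted with Rb antibody, with the phosphorylated pRB band followed. Also checked with an antibody specific for phospho-Ser807/811 pRB.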

MCF7 [7] = experiment: Cell cycle arrest in human MCF7 cells assessed as accumulation at G1 phase after 24 hrs by flow cytometry; type: functional, cell-based
Method in brief: (§1)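 MCF-7 cells in 6-well plates, exposed to compound for 24 h at 37 °C, then pulse-labelled with 10 µM bromodeoxyuridine for 30 min. Cells trypsinized, fixed in 80% methanol at -20 °C, acid-denatured and permeabilized, stained with anti-BrdU-FITC, counterstained with propidium iodide and run on flow cytometry. S-phase percentage taken from the propidium iodide histogram.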

MCF7 [8] = experiment: Cell cycle arrest in human MCF7 cells assessed as accumulation at S phase at 0.1 uM after 24 hrs by flow cytometry; type: functional; method in brief: as §1
MCF7 [9] = experiment: Cell cycle arrest in human MCF7 cells assessed as accumulation at S phase at 0.3 uM after 24 hrs by flow cytometry; type: functional; method in brief: as §1
MCF7 [10] = experiment: Cell cycle arrest in human MCF7 cells assessed as accumulation at S phase at 1 uM after 24 hrs by flow cytometry; type: functional; method in brief: as §1
MCF7 [11] = experiment: Cell cycle arrest in human MCF7 cells assessed as accumulation at S phase at 3 uM after 24 hrs by flow cytometry; type: functional; method in brief: as §1
MCF7 [12] = experiment: Decrease in cyclin D1 level in human MCF7 cells at 7.5 to 10 uM after 24 hrs by immunoblot analysis; type: functional; parameters: scale not given: the % may be the effect or the level left
Method in brief: (§2)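 MCF-7 cells incubated with or without compound for 24 h at 37 °C. Lysates made in Tris/NaCl/EDTA/NP-40/deoxycholate buffer containing PMSF, DTT, NaF and vanadate. 10-20 µg protein run on 8 or 10% SDS-PAGE and blotted to nitrocellulose. Probed with antibodies to each regulatory protein; actin antibody served as loading control.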

MCF7 [13] = experiment: Decrease in CDK4 level in human MCF7 cells at 7.5 to 10 uM after 24 hrs by immunoblot analysis; type: functional; parameters: scale not given: the % may be the effect or the level left; method in brief: as §2
MCF7 [14] = experiment: Decrease in CDK2 level in human MCF7 cells at 7.5 uM after 24 hrs by immunoblot analysis; type: functional; parameters: scale not given: the % may be the effect or the level left; method in brief: as §2
MCF7 [15] = experiment: Decrease in cyclin B level in human MCF7 cells at 4 uM after 24 hrs by immunoblot analysis; type: functional; parameters: scale not given: the % may be the effect or the level left; method in brief: as §2
MCF7 [16] = experiment: Decrease in CDK1 level in human MCF7 cells at 7.5 uM after 24 hrs by immunoblot analysis; type: functional; parameters: scale not given: the % may be the effect or the level left; method in brief: as §2
MCF7 [17] = experiment: Increase in cyclin E level in human MCF7 cells at >2 uM after 24 hrs by immunoblot analysis; type: functional; method in brief: as §2
MCF7 [18] = experiment: Decrease in p27 level in human MCF7 cells at 7.5 uM after 24 hrs by immunoblot analysis; type: functional; parameters: scale not given: the % may be the effect or the level left; method in brief: as §2

Cyclin-dependent kinase 1/cyclin B1, sequence (P06493 whole entry): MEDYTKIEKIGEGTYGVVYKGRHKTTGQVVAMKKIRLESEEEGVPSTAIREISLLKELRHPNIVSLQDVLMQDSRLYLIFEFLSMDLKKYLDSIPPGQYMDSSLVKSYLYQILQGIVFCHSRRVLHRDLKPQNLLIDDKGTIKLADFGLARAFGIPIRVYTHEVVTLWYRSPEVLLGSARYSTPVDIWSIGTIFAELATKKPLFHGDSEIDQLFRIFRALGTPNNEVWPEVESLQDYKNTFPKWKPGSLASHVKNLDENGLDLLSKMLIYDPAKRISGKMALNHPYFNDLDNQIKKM
Cyclin-dependent kinase 1/cyclin B1, sequence (P14635 whole entry, further chain): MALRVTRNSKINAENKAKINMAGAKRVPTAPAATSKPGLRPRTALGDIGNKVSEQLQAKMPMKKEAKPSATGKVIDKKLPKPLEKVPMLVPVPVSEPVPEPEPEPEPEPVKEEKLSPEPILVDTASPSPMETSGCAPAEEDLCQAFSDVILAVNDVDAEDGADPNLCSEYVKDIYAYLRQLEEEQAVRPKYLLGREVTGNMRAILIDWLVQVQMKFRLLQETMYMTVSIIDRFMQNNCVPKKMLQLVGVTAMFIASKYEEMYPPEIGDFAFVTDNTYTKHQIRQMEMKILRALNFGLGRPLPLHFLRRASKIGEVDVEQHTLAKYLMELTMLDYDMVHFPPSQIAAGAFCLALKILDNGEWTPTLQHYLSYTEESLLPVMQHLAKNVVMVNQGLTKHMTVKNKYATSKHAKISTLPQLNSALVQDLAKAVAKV
Cyclin-dependent kinase 4/cyclin D1, sequence (P11802 whole entry): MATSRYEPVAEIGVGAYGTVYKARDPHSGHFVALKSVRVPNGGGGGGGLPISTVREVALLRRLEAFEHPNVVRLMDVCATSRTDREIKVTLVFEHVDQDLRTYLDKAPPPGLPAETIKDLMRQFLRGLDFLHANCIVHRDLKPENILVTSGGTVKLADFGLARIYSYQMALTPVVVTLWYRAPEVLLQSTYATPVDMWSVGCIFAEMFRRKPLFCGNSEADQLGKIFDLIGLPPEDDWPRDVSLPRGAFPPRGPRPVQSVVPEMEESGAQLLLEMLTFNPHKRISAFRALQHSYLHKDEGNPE
Cyclin-dependent kinase 4/cyclin D1, sequence (P24385 whole entry, further chain): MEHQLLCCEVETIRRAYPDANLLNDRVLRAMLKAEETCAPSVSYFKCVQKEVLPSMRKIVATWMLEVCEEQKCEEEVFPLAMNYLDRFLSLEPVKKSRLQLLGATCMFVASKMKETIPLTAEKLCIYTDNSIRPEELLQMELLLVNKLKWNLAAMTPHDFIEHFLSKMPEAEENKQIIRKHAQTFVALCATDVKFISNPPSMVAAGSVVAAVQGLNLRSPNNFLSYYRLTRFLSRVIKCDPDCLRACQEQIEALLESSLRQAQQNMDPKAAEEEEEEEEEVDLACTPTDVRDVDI

SMILES | IC50 (HCT-116) | IC50 (MCF7 [1]) | IC50 [2] | IC50 [4] | IC50 [5] | other results
CN1CCN(c2ccc(N/C=C3\C(=O)NC(=O)c4ccc(-c5ccoc5)cc43)cc2F)CC1 | 2.2 µM | 0.9 µM | > 50 µM |  |  | 
O=C1NC(=O)c2ccc(-c3ccc(F)cc3)cc2/C1=C/Nc1ccc(CN2CCCCC2)cc1 | 1 µM | 0.55 µM | > 50 µM |  | > 50 µM | 
CC1CN(c2ccc(N/C=C3\C(=O)NC(=O)c4ccc(I)cc43)cc2)CCN1C (stereo not given) |  |  | > 50 µM |  | > 50 µM | solubility [3]: 5 µg/mL (≈ 9.95 µM)
O=C1NC(=O)c2ccc(I)cc2/C1=C/Nc1ccc(CN2CCCCC2)cc1 | 2.7 µM | 1 µM | > 50 µM |  |  | 
O=C1NC(=O)c2ccc(-c3ccsc3)cc2/C1=C/Nc1ccc(CN2CCCCC2)cc1 | 1 µM | 3.4 µM | > 50 µM | 0.13 µM |  | 
CN1CCN(c2ccc(N/C=C3\C(=O)NC(=O)c4ccc(I)cc43)cc2)CC1 |  |  | > 50 µM |  |  | solubility [3]: 1 µg/mL (≈ 2.05 µM)
CN1CC2CC1CN2c1ccc(N/C=C2\C(=O)NC(=O)c3ccc(I)cc32)cc1 (stereo not given) | 1.9 µM | 2.6 µM | > 50 µM | 0.32 µM | > 50 µM | solubility [3]: 18 µg/mL (≈ 36 µM)
CN1CCN(c2ccc(N/C=C3\C(=O)NC(=O)c4ccc(-c5ccoc5)cc43)nn2)CC1 | 1.9 µM | 4.5 µM |  |  |  | 
C[C@@H]1CN(c2ccc(N/C=C3\C(=O)NC(=O)c4ccc(I)cc43)cc2)C[C@H](C)N1C |  |  | > 50 µM |  |  | solubility [3]: 4 µg/mL (≈ 7.75 µM)
O=C1NC(=O)c2ccc(-n3cccc3)cc2/C1=C/Nc1ccc(CN2CCCCC2)cc1 | 2.7 µM | 2.1 µM | > 50 µM | 0.14 µM | > 50 µM | 
CN1CCN(c2ccc(N/C=C3\C(=O)NC(=O)c4ccc(-c5ccsc5)cc43)cc2)CC1 | 1.4 µM | 2.3 µM | > 50 µM | 0.1 µM |  | 
O=C1NC(=O)c2ccc(-c3cccc(O)c3)cc2/C1=C/Nc1ccc(CN2CCCCC2)cc1 | 1.3 µM | 2 µM | > 50 µM |  | > 50 µM | 
CN1CCN(c2ccc(N/C=C3\C(=O)NC(=O)c4ccc(-c5ccco5)cc43)cc2)CC1 |  |  | > 50 µM | 0.33 µM | > 50 µM | 

Further lines, with some results ahead:

IC50 (HCT-116) | IC50 (MCF7 [1]) | IC50 [2] | IC50 [4] | IC50 [5] | SMILES | other results
1.2 µM | 1.1 µM | > 50 µM |  |  | CN1CCN(c2ccc(N/C=C3\C(=O)NC(=O)c4ccc(-c5ccoc5)cc43)cc2)CC1 | 
5 µM | 1 µM | > 50 µM | 3 µM | > 50 µM | C[C@@H]1CN(c2ccc(N/C=C3\C(=O)NC(=O)c4ccc(I)cc43)cc2)[C@@H](C)CN1C | solubility [3]: 4 µg/mL (≈ 7.75 µM)
 |  | > 50 µM | 1 µM | > 50 µM | C[C@@H]1CN(c2ccc(N/C=C3\C(=O)NC(=O)c4ccc(I)cc43)cc2)C[C@H](C)N1 | solubility [3]: 12 µg/mL (≈ 23.9 µM)
0.95 µM | 1.3 µM |  | 1.25 µM |  | CN1CCN(c2cnc(N/C=C3\C(=O)NC(=O)c4ccc(-c5ccoc5)cc43)cn2)CC1 | 
3.1 µM | 3 µM | > 50 µM |  |  | CN1CCN(c2ccc(N/C=C3\C(=O)NC(=O)c4ccc(Br)cc43)cc2)CC1 | Activity [6]: Dose-dependent effect; Activity (MCF7 [7]): Active; Activity (MCF7 [8]): 37%; Activity (MCF7 [9]): 32%; Activity (MCF7 [10]): 16%; Activity (MCF7 [11]): 3%
1.1 µM | 3.2 µM |  |  |  | CN1CCN(c2ncc(N/C=C3\C(=O)NC(=O)c4ccc(-c5ccoc5)cc43)cn2)CC1 | 
1.5 µM | 2.3 µM | > 50 µM | 0.14 µM | > 50 µM | CN1CCN(c2ccc(N/C=C3\C(=O)NC(=O)c4ccc(-n5cccc5)cc43)cc2)CC1 | 
5 µM | 3.1 µM | > 50 µM | 1.1 µM | > 50 µM | O=C1NC(=O)c2ccc(Br)cc2/C1=C/Nc1ccc(CN2CCCCC2)cc1 | Activity [6]: Dose-dependent effect; Activity (MCF7 [7]): Active; Activity (MCF7 [8]): 35%; Activity (MCF7 [9]): 34%; Activity (MCF7 [10]): 10%; Activity (MCF7 [11]): 2%; Activity (MCF7 [12]): 85%; Activity (MCF7 [13]): 60%; Activity (MCF7 [14]): 55%; Activity (MCF7 [15]): 60%; Activity (MCF7 [16]): 40%; Activity (MCF7 [17]): 5%; Activity (MCF7 [18]): 45%
